Screening data from PubChem.
Compounds with a hit are over-represented: about 1.8% of the library has one in this group of screens.
NR2E3 ag-1: inhibitors of NR2E3-RetCOR corepressor binding, primary screen, NR2E3 agonist project, biochemical, TR-FRET, GST-NR2E3, biotin-RetCOR. Photoreceptor-specific nuclear receptor (Homo sapiens), Q9Y5X4. AID 2300, 2010. inhibition of corepressor binding, % at 4.78 µM. 320,000 compounds, 0.12% hits. 1536-well;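 active means percent inhibition above the cutoff of mean plus 3 SD of all tested compounds, set per screening campaign, cut at about 20% in these data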
Target sequence (Q9Y5X4 whole entry, looked up): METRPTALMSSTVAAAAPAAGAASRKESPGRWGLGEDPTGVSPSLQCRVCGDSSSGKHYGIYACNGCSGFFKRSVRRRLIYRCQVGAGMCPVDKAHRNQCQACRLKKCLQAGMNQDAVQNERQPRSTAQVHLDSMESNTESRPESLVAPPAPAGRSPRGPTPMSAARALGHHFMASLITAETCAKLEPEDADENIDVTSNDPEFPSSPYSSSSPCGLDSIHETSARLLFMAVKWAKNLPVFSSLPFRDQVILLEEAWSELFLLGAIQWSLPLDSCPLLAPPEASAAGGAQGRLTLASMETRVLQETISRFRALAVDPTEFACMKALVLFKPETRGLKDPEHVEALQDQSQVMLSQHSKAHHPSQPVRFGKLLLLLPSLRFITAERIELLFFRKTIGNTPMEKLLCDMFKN
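System: GST-tagged NR2E3 plus biotinylated RetCOR corepressor; Buffer or medium: pH 7.5 Tris-based buffer; Probe or stimulus: RetCOR corepressor, biotinylated, 7 nM; Doses: compound at 4.8 µM, single dose; Schedule: 5 h incubation at 4 °C; Technique: time-resolved FRET; Evaluation: percent inhibition of TR-FRET ratio; Replication: one well per compound, singlicate testing.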
NR2E3 ag-2: NR2E3 agonists in two-hybrid cells, primary screen, cell-based, luminescence, CHO-S, Gal4-NCOR/VP16-NR2E3; Photoreceptor-specific nuclear receptor (Homo sapiens), Q9Y5X4; luciferase; inhibition of corepressor binding, % at 3.98 µM; 360,000 compounds, 0.35% hits;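 active means inhibition above the mean of all tested compounds plus 3 SD, cut at about 70% in these data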;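 further: higher means lower luciferase signal from less NR2E3 corepressor binding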
Gli-Sufu block: Gli-Sufu pathway antagonists, primary screen, luciferase luminescence, Sufu-KO-LIGHT cells, uHTS. 340,000 compounds, 0.74% hits. Sufu-KO-LIGHT fibroblasts, Gli luciferase reporter luminescence. AID 588413, 2011. inhibition, % at 5 µM;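 active means inhibition above about 55%, limit read from the data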
Jurkat NFkB inh: inhibitors of induced NF-kB luciferase reporter, primary screen, TCR NF-kB activation inhibitor project, cell-based, luminescence, uHTS. Jurkat, PMA/ionomycin-induced NF-kB luciferase reporter. inhibition, % at 4 µM. 330,000 compounds, 0.53% hits. AID 435003, 2010; in the data active means inhibition above about 50%
697 NFkB inh: inhibitors of PMA/ionomycin-induced NF-kB reporter, 697 cells, primary screen, B-cell NF-kB inhibitor project, cell-based, luminescence, uHTS | 697 B-cell NF-kB luciferase reporter, 16 h | inhibition, % at 4 µM | 330,000 compounds, 0.33% hits | AID 435022, 2010; in the data active means inhibition above about 35%
GalR3 antag: GalR3 antagonists in HEK293 cells, primary screen, cell-based, fluorescence readout. HEK293 GalR3-CNG cAMP membrane potential fluorescence; galR3 body fused to GalR1 C-terminus. 360,000 compounds, 0.44% hits. Galanin receptor type 3 (Homo sapiens), O60755. AID 651719, 2012. inhibition, % at 3 µM;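 active means inhibition above the screen-wide average plus 3 SD, cut at about 13% in these data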;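 further: forskolin and galanin both at EC90 stimulate the cells; cAMP rise reported by CNG channel membrane potential dye signal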
NR2E3 ag conf: NR2E3 agonist confirmation in cells, cell-based, luminescence, CHO-S two-hybrid; shares compounds with NR2E3 ag-2; CHO-S mammalian two-hybrid NR2E3-NCOR, luciferase luminescence; inhibition, % at 3.98 µM; 2,300 compounds, 51% hits;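 active means average inhibition above a cutoff equal to the mean inhibition of all tested compounds plus one SD, cut at about 70% in these data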
VP16 counter: GAL4-VP16 reporter modulators, confirmation, counter-screen for NR2E3 agonist project, cell-based, luminescence, CHO-S, high throughput. shares compounds with NR2E3 ag-2. CHO-S GAL4-VP16 luciferase reporter. inhibition, % at 3.98 µM. 2,300 compounds, 29% hits. AID 624379, 2012;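 active means mean inhibition above a cutoff equal to the average over all tested compounds plus one standard deviation, cut at about 70% in these data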;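 further: luciferase from a UAS reporter driven by GAL4-VP16 transactivation; higher means less reporter light so more repression of VP16 activity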
Hits are given with their value.

`CC(=O)c1cccc(NS(=O)(=O)c2ccc(-c3cc(C)no3)s2)c1` gave NR2E3 ag-1 inactive, NR2E3 ag-2 96.5, Gli-Sufu block inactive, Jurkat NFkB inh inactive, 697 NFkB inh inactive, GalR3 antag inactive, NR2E3 ag conf 70.1 and VP16 counter inactive.
`O=[N+]([O-])c1ccc(NC(=S)NCCc2ccc(F)cc2)cc1` gave NR2E3 ag-1 inactive, NR2E3 ag-2 inactive, Gli-Sufu block inactive, Jurkat NFkB inh inactive, 697 NFkB inh inactive, GalR3 antag inactive, NR2E3 ag conf 77 and VP16 counter inactive.
CCCC(=O)NC(=S)Nc1ccc(S(=O)(=O)N2CCc3ccccc32)cc1 was read as NR2E3 ag-1 inactive, NR2E3 ag-2 inactive, Gli-Sufu block inactive, Jurkat NFkB inh inactive, 697 NFkB inh inactive and GalR3 antag inactive.
For CCc1nn(CCCC(=O)NCc2ccco2)c(=O)c2cc3occc3n12 the results were NR2E3 ag-1 inactive, NR2E3 ag-2 inactive, Gli-Sufu block inactive, Jurkat NFkB inh inactive, 697 NFkB inh inactive and GalR3 antag inactive.
CC(O)(c1ccncc1)c1nc(-c2cccc(C(F)(F)F)c2)cs1 (stereo not drawn) was read as NR2E3 ag-2 85, GalR3 antag inactive, NR2E3 ag conf 93 and VP16 counter 74.
CCOC(=O)C1=C(CC)Nc2ccccc2N/C1=N\S(=O)(=O)c1cc(Br)ccc1Br was read as NR2E3 ag-2 inactive, Gli-Sufu block inactive, Jurkat NFkB inh inactive, 697 NFkB inh inactive, GalR3 antag inactive, NR2E3 ag conf 88.0 and VP16 counter inactive.
For Cc1ccc(NC(=O)Cn2c(=O)oc3cc(S(=O)(=O)N4CCC(C)CC4)ccc32)cc1C the results were NR2E3 ag-1 inactive, NR2E3 ag-2 inactive, Gli-Sufu block inactive, Jurkat NFkB inh inactive, 697 NFkB inh inactive, GalR3 antag inactive, NR2E3 ag conf inactive and VP16 counter inactive.
O=C(CSc1nnc(NC(=O)C2CC2)s1)NCc1ccccc1 was read as NR2E3 ag-1 inactive, NR2E3 ag-2 inactive, Gli-Sufu block inactive, Jurkat NFkB inh inactive, 697 NFkB inh inactive, GalR3 antag inactive, NR2E3 ag conf inactive and VP16 counter inactive.
`COc1ccc(/C=N/Nc2nnc(-c3ncc[nH]3)c3ccccc23)cc1` gave NR2E3 ag-1 inactive, NR2E3 ag-2 inactive, Gli-Sufu block inactive, Jurkat NFkB inh inactive and 697 NFkB inh inactive.
Screening Cc1ccc(S(=O)(=O)N2[C@@H](c3ccc(C(C)(C)C)cc3)C(C(=O)O)=CC[C@H]2c2cccs2)cc1 returned NR2E3 ag-2 inactive, Gli-Sufu block inactive, Jurkat NFkB inh inactive, 697 NFkB inh inactive, GalR3 antag inactive, NR2E3 ag conf inactive and VP16 counter inactive.
`O=c1[nH]sc2ccccc12` gave NR2E3 ag-2 75, Gli-Sufu block inactive, GalR3 antag inactive, NR2E3 ag conf inactive and VP16 counter inactive.
For Cc1ccc2c(c1C)OC(=O)CC2c1ccccc1 (stereo not drawn) the results were NR2E3 ag-1 inactive, NR2E3 ag-2 inactive, Gli-Sufu block inactive, Jurkat NFkB inh inactive, 697 NFkB inh inactive and GalR3 antag inactive.
Screening Cc1ccc2c(c1)N(CCC(=O)NCc1cccnc1)C(=O)CO2 returned NR2E3 ag-1 inactive, NR2E3 ag-2 inactive, Gli-Sufu block inactive, Jurkat NFkB inh inactive, 697 NFkB inh inactive and GalR3 antag inactive.
